Source: ChEMBL document CHEMBL1914346, “Discovery and synthesis of novel substituted benzocoumarins as orally active lipid modulating agents” (Bioorg Med Chem Lett, 2011)

Assays:
[1] = molecular target: T1, 3-hydroxy-3-methylglutaryl-coenzyme A reductase (Homo sapiens) (UniProt P04035); assay: Inhibition of HMG-CoA reductase using HMG-CoA as substrate at 50 uM
T1 sequence (whole entry): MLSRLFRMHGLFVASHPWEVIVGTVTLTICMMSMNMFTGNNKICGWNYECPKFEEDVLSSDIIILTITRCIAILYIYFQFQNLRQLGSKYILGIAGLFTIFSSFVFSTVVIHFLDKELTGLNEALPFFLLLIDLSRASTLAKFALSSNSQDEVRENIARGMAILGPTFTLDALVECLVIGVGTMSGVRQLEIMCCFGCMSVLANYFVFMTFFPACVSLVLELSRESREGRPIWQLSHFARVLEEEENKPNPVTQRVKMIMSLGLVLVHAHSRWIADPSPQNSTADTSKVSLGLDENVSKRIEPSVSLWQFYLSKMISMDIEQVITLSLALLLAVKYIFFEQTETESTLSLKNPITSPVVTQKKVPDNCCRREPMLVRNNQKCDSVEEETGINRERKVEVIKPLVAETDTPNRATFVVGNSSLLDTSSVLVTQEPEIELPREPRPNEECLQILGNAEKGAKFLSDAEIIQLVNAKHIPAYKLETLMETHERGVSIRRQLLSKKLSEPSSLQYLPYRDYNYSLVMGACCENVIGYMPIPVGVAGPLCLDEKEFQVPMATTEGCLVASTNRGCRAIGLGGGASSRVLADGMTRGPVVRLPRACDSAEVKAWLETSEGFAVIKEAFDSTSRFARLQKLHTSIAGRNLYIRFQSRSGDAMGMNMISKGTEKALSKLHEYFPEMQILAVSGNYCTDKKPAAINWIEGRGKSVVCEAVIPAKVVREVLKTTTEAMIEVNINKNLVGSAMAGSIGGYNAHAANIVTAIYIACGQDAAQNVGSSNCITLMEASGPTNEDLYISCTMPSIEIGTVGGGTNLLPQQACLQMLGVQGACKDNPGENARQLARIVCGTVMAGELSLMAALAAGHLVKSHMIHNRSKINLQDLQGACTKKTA
In short: (§1)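 HMG-CoA reductase kit assay using supplied HMGR enzyme, HMG-CoA substrate, NADPH and assay buffer. Test concentrations were 5, 10, 25, 50 and 100 µM, with % inhibition recorded at each.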

Syrian golden hamster [2] = assay: Antidyslipidemic activity in high fat diet-fed dyslipidemic syrian golden hamster model assessed as increase in serum HDL level at 10 mg/kg, po administered once daily for 7 days relative to vehicle treated control; assay type: functional, Mesocricetus auratus
In short: (§2)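 Male Golden Syrian hamsters, 12 weeks old, 110 ± 10 g, eight per group, fed high-fat diet plus fructose daily on days 1–10. Oral dosing once daily on days 4–10 in 0.1% gum acacia; HFD-fed vehicle animals served as controls. After the last dose, retro-orbital blood was taken into EDTA and plasma lipids were measured enzymatically on an autoanalyzer. Results are % change versus HFD controls; t-test/ANOVA, p<0.05.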

Syrian golden hamster [3] = assay: Antidyslipidemic activity in high fat diet-fed dyslipidemic syrian golden hamster model assessed as decrease in serum total cholesterol level at 10 mg/kg relative to vehicle treated control; assay type: functional, Mesocricetus auratus; parameters: scale not given: the % may be the effect or the level left
In short: (§3)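 Dose-response run on a separate set of high-fat/fructose-fed male Golden Syrian hamsters given oral doses of 2.5, 5, 10 and 25 mg/kg. Plasma TC, TG, HDL-C and LDL-C were measured by standard enzymatic methods on a clinical autoanalyzer. HDL/TC ratio was calculated. Results are % change relative to HFD-fed vehicle (gum acacia) controls.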

[4] = molecular target: T1, 3-hydroxy-3-methylglutaryl-coenzyme A reductase (Homo sapiens); assay: Inhibition of HMG-CoA reductase using HMG-CoA as substrate at 5 uM; in short: as §1
Syrian golden hamster [5] = assay: Antidyslipidemic activity in high fat diet-fed dyslipidemic syrian golden hamster model assessed as decrease in serum total cholesterol level at 5 mg/kg relative to vehicle treated control; assay type: functional, Mesocricetus auratus; parameters: scale not given: the % may be the effect or the level left; in short: as §3
Syrian golden hamster [6] = assay: Antidyslipidemic activity in high fat diet-fed dyslipidemic syrian golden hamster model assessed as decrease in serum total cholesterol level at 10 mg/kg, po administered once daily for 7 days relative to vehicle treated control; assay type: functional, Mesocricetus auratus; parameters: scale not given: the % may be the effect or the level left; in short: as §2
Syrian golden hamster [7] = assay: Toxicity in syrian golden hamster; assay type: organism-based, Mesocricetus auratus; conditions: in vivo
In short: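 HFD-fed male Golden Syrian hamsters, eight per group, dosed orally at 10 mg/kg once daily for 7 days in 0.1% gum acacia. Body weight was recorded daily and food intake was monitored, then compared with HFD vehicle controls.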

Syrian golden hamster [8] = assay: Antidyslipidemic activity in high fat diet-fed dyslipidemic syrian golden hamster model assessed as increase in serum ratio of HDL/total cholesterol level at 2.5 mg/kg relative to vehicle treated control; assay type: functional, Mesocricetus auratus; in short: as §3
[9] = Antioxidant activity assessed as trolox equivalent by TEAC assay; assay type: functional
Syrian golden hamster [10] = assay: Antidyslipidemic activity in high fat diet-fed dyslipidemic syrian golden hamster model assessed as decrease in serum triglyceride level at 5 mg/kg relative to vehicle treated control; assay type: functional, Mesocricetus auratus; parameters: scale not given: the % may be the effect or the level left; in short: as §3
[11] = molecular target: T1, 3-hydroxy-3-methylglutaryl-coenzyme A reductase (Homo sapiens); assay: Inhibition of HMG-CoA reductase using HMG-CoA as substrate at 25 uM; in short: as §1
Syrian golden hamster [12] = assay: Antidyslipidemic activity in high fat diet-fed dyslipidemic syrian golden hamster model assessed as increase in serum ratio of HDL/total cholesterol level at 25 mg/kg relative to vehicle treated control; assay type: functional, Mesocricetus auratus; in short: as §3
Syrian golden hamster [13] = assay: Antidyslipidemic activity in high fat diet-fed dyslipidemic syrian golden hamster model assessed as decrease in serum LDL level at 25 mg/kg relative to vehicle treated control; assay type: functional, Mesocricetus auratus; parameters: scale not given: the % may be the effect or the level left; in short: as §3
[14] = molecular target: T1, 3-hydroxy-3-methylglutaryl-coenzyme A reductase (Homo sapiens); assay: Inhibition of HMG-CoA reductase using HMG-CoA as substrate at 10 uM; in short: as §1
Syrian golden hamster [15] = assay: Antidyslipidemic activity in high fat diet-fed dyslipidemic syrian golden hamster model assessed as decrease in serum LDL level at 2.5 mg/kg relative to vehicle treated control; assay type: functional, Mesocricetus auratus; parameters: scale not given: the % may be the effect or the level left; in short: as §3
Syrian golden hamster [16] = assay: Antidyslipidemic activity in high fat diet-fed dyslipidemic syrian golden hamster model assessed as decrease in serum total cholesterol level at 2.5 mg/kg relative to vehicle treated control; assay type: functional, Mesocricetus auratus; parameters: scale not given: the % may be the effect or the level left; in short: as §3
Syrian golden hamster [17] = assay: Antidyslipidemic activity in high fat diet-fed dyslipidemic syrian golden hamster model assessed as increase in serum ratio of HDL/total cholesterol level at 10 mg/kg relative to vehicle treated control; assay type: functional, Mesocricetus auratus; in short: as §3
Syrian golden hamster [18] = assay: Antidyslipidemic activity in high fat diet-fed dyslipidemic syrian golden hamster model assessed as decrease in serum LDL level at 10 mg/kg, po administered once daily for 7 days relative to vehicle treated control; assay type: functional, Mesocricetus auratus; parameters: scale not given: the % may be the effect or the level left; in short: as §2
[19] = molecular target: T1, 3-hydroxy-3-methylglutaryl-coenzyme A reductase (Homo sapiens); assay: Inhibition of HMG-CoA reductase using HMG-CoA as substrate at 100 uM; in short: as §1
Syrian golden hamster [20] = assay: Antidyslipidemic activity in high fat diet-fed dyslipidemic syrian golden hamster model assessed as increase in serum ratio of HDL/total cholesterol level at 5 mg/kg relative to vehicle treated control; assay type: functional, Mesocricetus auratus; in short: as §3
Syrian golden hamster [21] = assay: Antidyslipidemic activity in high fat diet-fed dyslipidemic syrian golden hamster model assessed as decrease in serum triglyceride level at 10 mg/kg relative to vehicle treated control; assay type: functional, Mesocricetus auratus; parameters: scale not given: the % may be the effect or the level left; in short: as §3
Syrian golden hamster [22] = assay: Antidyslipidemic activity in high fat diet-fed dyslipidemic syrian golden hamster model assessed as decrease in serum triglyceride level at 25 mg/kg relative to vehicle treated control; assay type: functional, Mesocricetus auratus; parameters: scale not given: the % may be the effect or the level left; in short: as §3
Syrian golden hamster [23] = assay: Antidyslipidemic activity in high fat diet-fed dyslipidemic syrian golden hamster model assessed as decrease in serum triglyceride level at 10 mg/kg, po administered once daily for 7 days relative to vehicle treated control; assay type: functional, Mesocricetus auratus; parameters: scale not given: the % may be the effect or the level left; in short: as §2
Syrian golden hamster [24] = assay: Antidyslipidemic activity in high fat diet-fed dyslipidemic syrian golden hamster model assessed as decrease in serum total cholesterol level at 25 mg/kg relative to vehicle treated control; assay type: functional, Mesocricetus auratus; parameters: scale not given: the % may be the effect or the level left; in short: as §3
Syrian golden hamster [25] = assay: Antidyslipidemic activity in high fat diet-fed dyslipidemic syrian golden hamster model assessed as decrease in serum LDL level at 5 mg/kg relative to vehicle treated control; assay type: functional, Mesocricetus auratus; parameters: scale not given: the % may be the effect or the level left; in short: as §3
Syrian golden hamster [26] = assay: Antidyslipidemic activity in high fat diet-fed dyslipidemic syrian golden hamster model assessed as decrease in serum triglyceride level at 2.5 mg/kg relative to vehicle treated control; assay type: functional, Mesocricetus auratus; parameters: scale not given: the % may be the effect or the level left; in short: as §3
Syrian golden hamster [27] = assay: Antidyslipidemic activity in high fat diet-fed dyslipidemic syrian golden hamster model assessed as decrease in serum LDL level at 10 mg/kg relative to vehicle treated control; assay type: functional, Mesocricetus auratus; parameters: scale not given: the % may be the effect or the level left; in short: as §3
Syrian golden hamster [28] = assay: Antidyslipidemic activity in high fat diet-fed dyslipidemic syrian golden hamster model assessed as increase in serum ratio of serum HDL/total cholesterol level at 10 mg/kg, po administered once daily for 7 days relative to vehicle treated control; assay type: functional, Mesocricetus auratus; in short: as §2

Work on `COc1ccc(CN/C=C2\C=C(C=O)c3c(ccc4c(C)cc(=O)oc34)C2=O)cc1` yielded an inhibition [1] of 50.1%, an Activity (Syrian golden hamster [2]) of 1% and an Activity (Syrian golden hamster [3]) of 39%. It also gave an inhibition [4] of 26.1%, an Activity (Syrian golden hamster [5]) of 18% and an Activity (Syrian golden hamster [6]) of 47%. For the same compound, the Activity (Syrian golden hamster [7]) was “Non-toxic”, the Activity (Syrian golden hamster [8]) was 18% and the Activity [9] was 1.36 mM. It also gave an Activity (Syrian golden hamster [10]) of 38%, an inhibition [11] of 40.3% and an Activity (Syrian golden hamster [12]) of 86%. The Activity (Syrian golden hamster [13]) was 19%, the inhibition [14] was 34.2% and the Activity (Syrian golden hamster [15]) was 3%. It also gave an Activity (Syrian golden hamster [16]) of 19%, an Activity (Syrian golden hamster [17]) of 71% and an Activity (Syrian golden hamster [18]) of 54%. The inhibition [19] was 63.8%, the Activity (Syrian golden hamster [20]) was 26% and the Activity (Syrian golden hamster [21]) was 58%. For the same compound, the Activity (Syrian golden hamster [22]) was 61%, the Activity (Syrian golden hamster [23]) was 70% and the Activity (Syrian golden hamster [24]) was 45%. For the same compound, the Activity (Syrian golden hamster [25]) was 8%, the Activity (Syrian golden hamster [26]) was 35% and the Activity (Syrian golden hamster [27]) was 14%. It also gave an Activity (Syrian golden hamster [28]) of 80%.
